ChEMBL document CHEMBL1142155, “Human beta-defensins kill Candida albicans in an energy-dependent and salt-sensitive manner without causing membrane disruption” (2007)
The source made the active and inactive calls. The rule behind the calls is not given here.

What was measured:
[1] = tested on: Candida albicans; assay: Induction of ATP efflux in Candida albicans CAF4-2 at 11.6 uM; format: functional, organism-based
In short: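 C. albicans CAF4-2 (10⁴ cells) mixed with peptide (Hst 5 31 μM, hBD-2 11.6 μM, hBD-3 1 μM), some cells pretreated 2 h with 1 mM NaN₃; extracellular ATP read by luminometry at 0, 5, 15, 30, 45 and 60 min; quantified against per-experiment ATP standard curves as pmol ATP per 10⁴ cells.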

[2] = tested on: Candida albicans; assay: Induction of membrane permeabilization in Candida albicans assessed as calcein release at 11.6 uM after 90 min; format: functional
In short: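 Early-stationary C. albicans loaded with 5 μM (final) calcein-AM, 2 h room temperature, washed four times; 10⁶ cells with peptide, fluorescence (ex 485/em 530 nm) read every 5 min for 90 min; 100% from boiled cells (10 min), background from untreated cells; % release = (I_r − I_bkg)/(I_int − I_bkg) × 100; three independent experiments, mean ± SD.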

[3] = tested on: Candida albicans; assay: Induction of ATP efflux in Candida albicans CAF4-2 at 31 uM; format: functional, organism-based
In short: (§1)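 10⁴ C. albicans cells given 31 μM Hst 5 or 1 μM hBD-3, with or without 2 h pretreatment in 1 mM NaN₃. Extracellular ATP read by luminometry at 0, 5, 15, 30, 45 and 60 min. Values come from per-experiment ATP standard curves, as pmol ATP per 10⁴ cells.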

[4] = tested on: Nakaseomyces glabratus; assay: Fungicidal activity against Candida glabrata 931010 at 31 uM; format: functional
[5] = tested on: Nakaseomyces glabratus; assay: Fungicidal activity against Candida glabrata 932474 at 31 uM; format: functional
[6] = tested on: Candida albicans; assay: Induction of membrane permeabilization in Candida albicans assessed as calcein release at 32 uM after 90 min; format: functional
In short: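 Early-stationary yeast washed in 10 mM NaPB, loaded at 10⁷/ml with 5 μM (final) calcein-AM for 2 h at room temperature, then washed four times; 10⁶ cells given 0.8 μM hBD-3 or 32 μM Hst 5. Fluorescence (ex 485/em 530 nm) read every 5 min for 90 min. Percent release = (I_r − I_bkg)/(I_int − I_bkg) × 100, where I_int comes from boiling 10 min. Mean ± SD of three experiments.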

[7] = tested on: Candida albicans; assay: Fungicidal activity against Candida albicans CAF4-2 at 31 uM; format: functional
[8] = tested on: Candida albicans; assay: Induction of ATP efflux in Candida albicans CAF4-2 at 31 uM in presence of 1 mM sodium azide; format: functional, organism-based; in short: as §1
[9] = tested on: Candida albicans; assay: Fungicidal activity against Candida albicans CAF4-2 at 11.6 uM; format: functional
In short: (§2)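 C. albicans CAF4-2 and C. glabrata 931010 or 932474 at 10⁶/ml in 10 mM sodium phosphate pH 7.4, exposed to one peptide concentration (Hst 5 31 μM, hBD-2 11.6 μM, hBD-3 0.8 μM); 500-cell aliquots plated on YNB agar for 48 h at room temperature; loss of viability versus buffer-only control; triplicate.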

[10] = tested on: Candida albicans; assay: Antimicrobial activity against Candida albicans at 11.6 uM in presence of 10 mM NaPB; format: functional
In short: (§3)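 YNB-grown C. albicans (CAF4-2) washed and resuspended at 10⁶ cells/ml in 10, 20, 50 or 100 mM sodium phosphate buffer pH 7.4; peptide 2.9 to 11.6 μM, 1 h at 30°C; 500-cell aliquots plated on YNB agar, 48 h room temperature; loss of viability = [1 − (treated/buffer-only colonies)] × 100; at least three independent experiments, mean ± SD.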

[11] = tested on: Candida albicans; assay: Antimicrobial activity against Candida albicans at 11.6 uM in presence of 20 mM NaPB; format: functional; in short: as §3
[12] = tested on: Candida albicans; assay: Survival of Candida albicans at 11.6 uM in presence of 5 mM MgCl2; format: functional
In short: (§4)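 Cells at 10⁶/ml in 10 mM sodium phosphate pH 7.4 supplemented with 0.5, 1, 5 or 25 mM CaCl₂, MgCl₂, NaCl or KCl; hBD-2 11.6 μM for 1 h at 30°C; colonies counted on YNB agar after 48 h at room temperature; survival relative to buffer-only cells; at least three independent experiments, mean ± SD.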

[13] = tested on: Nakaseomyces glabratus; assay: Fungicidal activity against Candida glabrata 931010 at 11.6 uM; format: functional; in short: as §2
[14] = tested on: Candida albicans; assay: Survival of Candida albicans at 11.6 uM in presence of 0.5 mM NaCl; format: functional; in short: as §4
[15] = tested on: Candida albicans; assay: Survival of Candida albicans at 11.6 uM in presence of 5 mM CaCl2; format: functional; in short: as §4
[16] = tested on: Candida albicans; assay: Antimicrobial activity against Candida albicans at 11.6 uM in presence of 100 mM NaPB; format: functional; in short: as §3
[17] = tested on: Nakaseomyces glabratus; assay: Fungicidal activity against Candida glabrata 932474 at 11.6 uM; format: functional; in short: as §2
[18] = tested on: Candida albicans; assay: Cell death in Candida albicans CAF4-2 in presence of 1 mM NaN3 relative to control; format: functional
[19] = tested on: Candida albicans; assay: Antimicrobial activity against Candida albicans at 11.6 uM in presence of 50 mM NaPB; format: functional; in short: as §3
[20] = tested on: Candida albicans; assay: Survival of Candida albicans at 11.6 uM in presence of 0.5 mM MgCl2; format: functional; in short: as §4
[21] = tested on: Candida albicans; assay: Survival of Candida albicans at 11.6 uM in presence of 0.5 mM KCl; format: functional; in short: as §4
[22] = tested on: Candida albicans; assay: Survival of Candida albicans at 11.6 uM in presence of 0.5 mM CaCl2; format: functional; in short: as §4
[23] = tested on: Candida albicans; assay: Fungicidal activity against Candida albicans CAF4-2 at 0.8 uM; format: functional
[24] = tested on: Candida albicans; assay: Cell death in Candida albicans CAF4-2 at >= 0.8 uM in presence of 1 mM NaN3 relative to control
[25] = tested on: Nakaseomyces glabratus; assay: Fungicidal activity against Candida glabrata 931010 at 0.8 uM; format: functional
[26] = tested on: Candida albicans; assay: Antimicrobial activity against Candida albicans at 1.0 uM in presence of 20 mM NaPB; format: functional
In short: (§5)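 YNB-grown yeast washed twice and resuspended at 10⁶ cells/ml in 10, 20, 50 or 100 mM sodium phosphate buffer, pH 7.4; peptide 0.2 to 1.0 μM for 1 h at 30°C. Diluted aliquots of 500 cells plated on YNB agar, 48 h at room temperature. Loss of viability = [1 − (treated colonies/buffer-only colonies)] × 100; at least three independent experiments.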

[27] = tested on: Nakaseomyces glabratus; assay: Fungicidal activity against Candida glabrata 932474 at 0.8 uM; format: functional
[28] = tested on: Candida albicans; assay: Antimicrobial activity against Candida albicans at 1.0 uM in presence of 10 mM NaPB; format: functional; in short: as §5
[29] = tested on: Candida albicans; assay: Cell death in Candida albicans CAF4-2 at <= 0.6 uM in the presence of 1 mM NaN3 relative to control; format: functional
[30] = tested on: Candida albicans; assay: Antimicrobial activity against Candida albicans at 1.0 uM in presence of 50 mM NaPB; format: functional; in short: as §5

Structure (SMILES): CC[C@H](C)[C@H](NC(=O)CN)C(=O)NCC(=O)N[C@@H](CC(=O)O)C(=O)N1CCC[C@H]1C(=O)N[C@H](C(=O)N[C@H](C(=O)N[C@@H](CS)C(=O)N[C@@H](CC(C)C)C(=O)N[C@@H](CCCCN)C(=O)N[C@@H](CO)C(=O)NCC(=O)N[C@@H](C)C(=O)N[C@H](C(=O)N[C@@H](CS)C(=O)N[C@@H](Cc1cnc[nH]1)C(=O)N1CCC[C@H]1C(=O)N[C@H](C(=O)N[C@@H](Cc1ccccc1)C(=O)N[C@@H](CS)C(=O)N1CCC[C@H]1C(=O)N[C@@H](CCCNC(=N)N)C(=O)N[C@@H](CCCNC(=N)N)C(=O)N[C@@H](Cc1ccc(O)cc1)C(=O)N[C@@H](CCCCN)C(=O)N[C@@H](CCC(N)=O)C(=O)N[C@H](C(=O)NCC(=O)N[C@H](C(=O)N[C@@H](CS)C(=O)NCC(=O)N[C@@H](CC(C)C)C(=O)N1CCC[C@H]1C(=O)NCC(=O)N[C@H](C(=O)N[C@@H](CCCCN)C(=O)N[C@@H](CS)C(=O)N[C@@H](CS)C(=O)N[C@@H](CCCCN)C(=O)N[C@@H](CCCCN)C(=O)N1CCC[C@H]1C(=O)O)[C@H](C)O)[C@H](C)O)[C@@H](C)CC)C(C)C)[C@@H](C)CC)[C@H](C)O)C(C)C
- Activity [1]: Active
- Activity [2]: 10.3%

Structure (SMILES): C[C@H](NC(=O)[C@H](Cc1cnc[nH]1)NC(=O)[C@H](CO)NC(=O)[C@@H](N)CC(=O)O)C(=O)N[C@@H](CCCCN)C(=O)N[C@@H](CCCNC(=N)N)C(=O)N[C@@H](Cc1cnc[nH]1)C(=O)N[C@@H](Cc1cnc[nH]1)C(=O)NCC(=O)N[C@@H](Cc1ccc(O)cc1)C(=O)N[C@@H](CCCCN)C(=O)N[C@@H](CCCNC(=N)N)C(=O)N[C@@H](CCCCN)C(=O)N[C@@H](Cc1ccccc1)C(=O)N[C@@H](Cc1cnc[nH]1)C(=O)N[C@@H](CCC(=O)O)C(=O)N[C@@H](CCCCN)C(=O)N[C@@H](Cc1cnc[nH]1)C(=O)N[C@@H](Cc1cnc[nH]1)C(=O)N[C@@H](CO)C(=O)N[C@@H](Cc1cnc[nH]1)C(=O)N[C@@H](CCCNC(=N)N)C(=O)NCC(=O)N[C@@H](Cc1ccc(O)cc1)C(=O)O [HISTATIN 5]
- Activity [3]: Active
- Activity [4]: 12.2%
- Activity [5]: 29.4%
- Activity [6]: 11%
- Activity [7]: 97.5%
- Activity [8]: inactive

Structure (SMILES): CC[C@H](C)[C@H](NC(=O)CN)C(=O)NCC(=O)N[C@@H](CC(=O)O)C(=O)N1CCC[C@H]1C(=O)N[C@H](C(=O)N[C@H](C(=O)N[C@@H](CS)C(=O)N[C@@H](CC(C)C)C(=O)N[C@@H](CCCCN)C(=O)N[C@@H](CO)C(=O)NCC(=O)N[C@@H](C)C(=O)N[C@H](C(=O)N[C@@H](CS)C(=O)N[C@@H](Cc1cnc[nH]1)C(=O)N1CCC[C@H]1C(=O)N[C@H](C(=O)N[C@@H](Cc1ccccc1)C(=O)N[C@@H](CS)C(=O)N1CCC[C@H]1C(=O)N[C@@H](CCCNC(=N)N)C(=O)N[C@@H](CCCNC(=N)N)C(=O)N[C@@H](Cc1ccc(O)cc1)C(=O)N[C@@H](CCCCN)C(=O)N[C@@H](CCC(N)=O)C(=O)N[C@H](C(=O)NCC(=O)N[C@H](C(=O)N[C@@H](CS)C(=O)NCC(=O)N[C@@H](CC(C)C)C(=O)N1CCC[C@H]1C(=O)NCC(=O)N[C@H](C(=O)N[C@@H](CCCCN)C(=O)N[C@@H](CS)C(=O)N[C@@H](CS)C(=O)N[C@@H](CCCCN)C(=O)N[C@@H](CCCCN)C(=O)N1CCC[C@H]1C(=O)O)[C@@H](C)O)[C@@H](C)O)[C@@H](C)CC)C(C)C)[C@@H](C)CC)[C@@H](C)O)C(C)C
- Activity [9]: 95%
- Activity [10]: 95%
- Activity [11]: 54%
- Activity [12]: 97.6%
- Activity [13]: 20.2%
- Activity [14]: 24%
- Activity [15]: 86%
- Activity [16]: 24%
- Activity [17]: 89.6%
- Activity [18]: 15%
- Activity [19]: 29%
- Activity [20]: 58.4%
- Activity [21]: 18%
- Activity [22]: 69%

Structure (SMILES): CC[C@H](C)[C@H](NC(=O)CN)C(=O)N[C@H](C(=O)N[C@@H](CC(N)=O)C(=O)N[C@H](C(=O)N[C@@H](CC(C)C)C(=O)N[C@@H](CCC(N)=O)C(=O)N[C@@H](CCCCN)C(=O)N[C@@H](Cc1ccc(O)cc1)C(=O)N[C@@H](Cc1ccc(O)cc1)C(=O)N[C@@H](CS)C(=O)N[C@@H](CCCNC(=N)N)C(=O)N[C@H](C(=O)N[C@@H](CCCNC(=N)N)C(=O)NCC(=O)NCC(=O)N[C@@H](CCCNC(=N)N)C(=O)N[C@@H](CS)C(=O)N[C@@H](C)C(=O)N[C@H](C(=O)N[C@@H](CC(C)C)C(=O)N[C@@H](CO)C(=O)N[C@@H](CS)C(=O)N[C@@H](CC(C)C)C(=O)N1CCC[C@H]1C(=O)N[C@@H](CCCCN)C(=O)N[C@@H](CCC(=O)O)C(=O)N[C@@H](CCC(=O)O)C(=O)N[C@@H](CCC(N)=O)C(=O)N[C@H](C(=O)NCC(=O)N[C@@H](CCCCN)C(=O)N[C@@H](CS)C(=O)N[C@@H](CO)C(=O)N[C@H](C(=O)N[C@@H](CCCNC(=N)N)C(=O)NCC(=O)N[C@@H](CCCNC(=N)N)C(=O)N[C@@H](CCCCN)C(=O)N[C@@H](CS)C(=O)N[C@@H](CS)C(=O)N[C@@H](CCCNC(=N)N)C(=O)N[C@@H](CCCNC(=N)N)C(=O)N[C@@H](CCCCN)C(=O)N[C@@H](CCCCN)C(=O)O)[C@@H](C)O)[C@@H](C)CC)C(C)C)C(C)C)[C@@H](C)O)[C@@H](C)CC
- Activity [23]: 98.2%
- Activity [24]: 36%
- Activity [25]: 11.5%
- Activity [26]: 63%
- Activity [27]: 53.2%
- Activity [28]: 98.2%
- Activity [29]: <10%
- Activity [30]: 18%
